{"source": "paper PMC7985749", "about": "(CNS Drugs, 2021)", "key": {"[1]": {"test": "Plasma pharmacokinetics, multiple ascending dose", "format": "in vivo, human", "details": "for Tmax / AUC(0-t) / Cmax / half-life: human, plasma, oral; for AUC(0-t) / Cmax / half-life: mean (CV %); for half-life: t½, 5 days"}, "[2]": {"test": "Adverse events / TEAEs, older adult", "format": "in vivo, human"}, "platelet levels": {"tested_on": "platelet levels", "test": "Platelet levels", "format": "in vivo, human", "method_in_brief": "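Young volunteers took the test compound or placebo orally once daily for 5 days, 0.2–4 mg/day; older adults took 2.5 mg/day. Platelets were counted in hematology safety blood samples at preset timepoints through 264 h and at follow-up, as % change from baseline. The MID limit included >50% platelet drop or grade ≥1 thrombocytopenia in >50% of active, not placebo, subjects. EC50 and EC80 came from a nonlinear exposure–response fit.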"}, "[3]": {"test": "Rodent models: therapeutic effect versus hematopoietic impact", "format": "in vivo", "details": "rodents"}, "[4]": {"details": "Elderly cohort, active treatment, 5 days, n = 3"}}, "data": [{"smiles": "Nc1nnc(CN[C@@H]2C[C@H]2c2ccc(OCc3ccccc3)cc2)o1", "note": "[vafidemstat]", "values": [{"measurement": "Pharmacokinetic profiles, young versus older adult populations", "setting": "[1]; 2.5 mg/day", "result": "did not differ significantly"}, {"measurement": "Tmax", "setting": "[1]; both, 0.2 mg/day", "result": 5.1, "unit": "h"}, {"measurement": "AUC(0-t)", "setting": "[1]; both, 0.2 mg/day, AUC0–t (D1), MAD 0.2 mg/day, day 1, young", "result": 18.7, "unit": "ng·h/mL"}, {"measurement": "AUC(0-t)", "setting": "[1]; both, 0.2 mg/day, AUC0–t,ss (D5), MAD 0.2 mg/day, day 5, young", "result": 37.7, "unit": "ng·h/mL"}, {"measurement": "Cmax", "setting": "[1]; both, 0.2 mg/day, Cmax (D1), MAD 0.2 mg/day, day 1, young", "result": 1.28, "unit": "ng/mL"}, {"measurement": "Cmax", "setting": "[1]; both, 0.2 mg/day, Cmax,ss (D5), MAD 0.2 mg/day, day 5, young", "result": 2.32, "unit": "ng/mL"}, {"measurement": "half-life", "setting": "[1]; both, 0.2 mg/day, MAD 0.2 mg/day, young", "result": 22, "unit": "h"}, {"measurement": "Tmax", "setting": "[1]; both, 0.6 mg/day", "result": 2.25, "unit": "h"}, {"measurement": "AUC(0-t)", "setting": "[1]; both, 0.6 mg/day, AUC0–t (D1), MAD 0.6 mg/day, day 1, young", "result": 50.6, "unit": "ng·h/mL"}, {"measurement": "AUC(0-t)", "setting": "[1]; both, 0.6 mg/day, AUC0–t,ss (D5), MAD 0.6 mg/day, day 5, young", "result": 114, "unit": "ng·h/mL"}, {"measurement": "Cmax", "setting": "[1]; both, 0.6 mg/day, Cmax (D1), MAD 0.6 mg/day, day 1, young", "result": 3.69, "unit": "ng/mL"}, {"measurement": "Cmax", "setting": "[1]; both, 0.6 mg/day, Cmax,ss (D5), MAD 0.6 mg/day, day 5, young", "result": 7.65, "unit": "ng/mL"}, {"measurement": "half-life", "setting": "[1]; both, 0.6 mg/day, MAD 0.6 mg/day, young", "result": 22, "unit": "h"}, {"measurement": "Tmax", "setting": "[1]; both, 1 mg/day", "result": 1.83, "unit": "h"}, {"measurement": "Tmax", "setting": "[1]; both, 1.5 mg/day", "result": 1.17, "unit": "h"}, {"measurement": "AUC(0-t)", "setting": "[1]; both, 1.5 mg/day, AUC0–t (D1), MAD 1.5 mg/day, day 1, young", "result": 138, "unit": "ng·h/mL"}, {"measurement": "AUC(0-t)", "setting": "[1]; both, 1.5 mg/day, AUC0–t,ss (D5), MAD 1.5 mg/day, day 5, young", "result": 299, "unit": "ng·h/mL"}, {"measurement": "Cmax", "setting": "[1]; both, 1.5 mg/day, Cmax (D1), MAD 1.5 mg/day, day 1, young", "result": 11.3, "unit": "ng/mL"}, {"measurement": "Cmax", "setting": "[1]; both, 1.5 mg/day, Cmax,ss (D5), MAD 1.5 mg/day, day 5, young", "result": 23.6, "unit": "ng/mL"}, {"measurement": "half-life", "setting": "[1]; both, 1.5 mg/day, MAD 1.5 mg/day, young", "result": 22, "unit": "h"}, {"measurement": "Tmax", "setting": "[1]; both, 2.5 mg/day", "result": 2.17, "unit": "h"}, {"measurement": "AUC(0-t)", "setting": "[1]; both, 2.5 mg/day, AUC0–t (D1), MAD 2.5 mg/day, day 1, young", "result": 292, "unit": "ng·h/mL"}, {"measurement": "AUC(0-t)", "setting": "[1]; both, 2.5 mg/day, AUC0–t,ss (D5), MAD 2.5 mg/day, day 5, young", "result": 634, "unit": "ng·h/mL"}, {"measurement": "AUC(0-t)", "setting": "[1]; both, 2.5 mg/day, AUC0–t,ss (D5), MAD older adult 2.5 mg/day, day 5", "result": 442, "unit": "ng·h/mL"}, {"measurement": "Cmax", "setting": "[1]; both, 2.5 mg/day, Cmax (D1), MAD 2.5 mg/day, day 1, young", "result": 26.6, "unit": "ng/mL"}, {"measurement": "Cmax", "setting": "[1]; both, 2.5 mg/day, Cmax,ss (D5), MAD 2.5 mg/day, day 5, young", "result": 49.9, "unit": "ng/mL"}, {"measurement": "half-life", "setting": "[1]; both, 2.5 mg/day, MAD 2.5 mg/day, young", "result": 22, "unit": "h"}, {"measurement": "half-life", "setting": "[1]; both, 2.5 mg/day, MAD older adult 2.5 mg/day", "result": 23, "unit": "h"}, {"measurement": "Tmax", "setting": "[1]; both, 4 mg/day", "result": 1.33, "unit": "h"}, {"measurement": "AUC(0-t)", "setting": "[1]; both, 4 mg/day, AUC0–t (D1), MAD 4.0 mg/day, day 1, young", "result": 564, "unit": "ng·h/mL"}, {"measurement": "AUC(0-t)", "setting": "[1]; both, 4 mg/day, AUC0–t,ss (D5), MAD 4.0 mg/day, day 5, young", "result": 994, "unit": "ng·h/mL"}, {"measurement": "Cmax", "setting": "[1]; both, 4 mg/day, Cmax (D1), MAD 4.0 mg/day, day 1, young", "result": 56, "unit": "ng/mL"}, {"measurement": "Cmax", "setting": "[1]; both, 4 mg/day, Cmax,ss (D5), MAD 4.0 mg/day, day 5, young", "result": 110, "unit": "ng/mL"}, {"measurement": "half-life", "setting": "[1]; both, 4 mg/day, MAD 4.0 mg/day, young", "result": 20, "unit": "h"}, {"measurement": "Tmax", "setting": "[1]; 2.5 mg/day", "result": 2.33, "unit": "h"}, {"measurement": "AUC(0-t)", "setting": "[1]; 2.5 mg/day, AUC0–t (D1), MAD older adult 2.5 mg/day, day 1", "result": 258, "unit": "ng·h/mL"}, {"measurement": "Cmax", "setting": "[1]; 2.5 mg/day, Cmax (D1), MAD older adult 2.5 mg/day, day 1", "result": 24.3, "unit": "ng/mL"}, {"measurement": "Cmax", "setting": "[1]; 2.5 mg/day, Cmax,ss (D5), MAD older adult 2.5 mg/day, day 5", "result": 41, "unit": "ng/mL"}, {"measurement": "Number of TEAEs (% of total TEAEs): Asthenia", "setting": "[2]; [4]", "result": "1 (4.8) n (%)"}, {"measurement": "Number of TEAEs (% of total TEAEs): Blunted effect", "setting": "[2]; [4]", "result": "1 (4.8) n (%)"}, {"measurement": "Number of TEAEs (% of total TEAEs): Feeling cold", "setting": "[2]; [4]", "result": "1 (4.8) n (%)"}, {"measurement": "Number of TEAEs (% of total TEAEs): Gait disturbance", "setting": "[2]; [4]", "result": "1 (4.8) n (%)"}, {"measurement": "Number of TEAEs (% of total TEAEs): Headache", "setting": "[2]; [4]", "result": "3 (14.3) n (%)"}, {"measurement": "Number of TEAEs (% of total TEAEs): Musculoskeletal stiffness", "setting": "[2]; [4]", "result": "1 (4.8) n (%)"}, {"measurement": "Number of TEAEs (% of total TEAEs): Palpitations", "setting": "[2]; [4]", "result": "1 (4.8) n (%)"}, {"measurement": "Number of TEAEs (% of total TEAEs): Total", "setting": "[2]; [4]", "result": "10 (47.6) n (%)"}, {"measurement": "Number of TEAEs (% of total TEAEs): Vertigo", "setting": "[2]; [4]", "result": "1 (4.8) n (%)"}, {"measurement": "Number of treatment-related TEAEs", "setting": "[2]; MAD stage in older adult volunteers, with vafidemstat", "result": 10}, {"measurement": "Maximum tolerated dose", "setting": "platelet levels; MAD, 5 days", "result": 2.5, "unit": "mg/day"}, {"measurement": "Minimum intolerable dose (MID) as defined per protocol", "setting": "platelet levels; MAD, 5 days", "result": 4, "unit": "mg/day"}, {"measurement": "Platelet levels", "setting": "platelet levels; any SAD dose level or up to MAD dose III (1.0 mg/day)", "result": "no variations"}, {"measurement": "Platelet level drops from baseline versus exposure", "setting": "platelet levels; at Cmax,ss of ~ 100 ng/mL and AUCss of ~ 1000 ng·h/mL", "result": "~ 50%"}, {"measurement": "Window between the therapeutic effect and hematopoietic impact", "setting": "[3]", "result": 30, "unit": "fold"}]}]}
